Rows were chosen to be rich in hits. Some 5.1% of all compounds tested hit in one or more screens of this group.
Ecoli tolC = growth inhibitors of E. coli tolC mutant, primary screen, strain BW25113 ΔtolC::kan, 384-well; OD615; growth inhibition, % at 10 µM (by protocol); 65,000 compounds, 2.2% hits;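 active = growth inhibition at or above a cutoff equal to the mean over every tested compound plus 3 SD, cut at about 60% in these data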;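 also: growth measured after 20 h incubation at 37 °C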
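Test system: tolC-deleted E. coli BW25113; medium: LB with kanamycin 50 µg/mL; compound: single-point testing at 10 µM; incubation: 20 h compound exposure of bacteria at 37 °C; signal: OD at 615 nm; evaluation: growth inhibition in percent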
BAP1 inh = inhibitors of BAP1 deubiquitinase, primary screen, biochemical, Ub-AMC fluorescence, kinetic; 72,000 compounds, 0.48% hits; calls only at 20 µM; recombinant BAP1, Ub-AMC hydrolysis fluorescence kinetic; active compounds read low; AID 436, 2006; Ubiquitin carboxyl-terminal hydrolase BAP1 (Homo sapiens), Q92560;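 active = activity remaining at or below 50% of control, provided the compound also passes the data quality filters; inactive = the rest, including low values that fail the filters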
Target sequence (Q92560 whole entry, looked up): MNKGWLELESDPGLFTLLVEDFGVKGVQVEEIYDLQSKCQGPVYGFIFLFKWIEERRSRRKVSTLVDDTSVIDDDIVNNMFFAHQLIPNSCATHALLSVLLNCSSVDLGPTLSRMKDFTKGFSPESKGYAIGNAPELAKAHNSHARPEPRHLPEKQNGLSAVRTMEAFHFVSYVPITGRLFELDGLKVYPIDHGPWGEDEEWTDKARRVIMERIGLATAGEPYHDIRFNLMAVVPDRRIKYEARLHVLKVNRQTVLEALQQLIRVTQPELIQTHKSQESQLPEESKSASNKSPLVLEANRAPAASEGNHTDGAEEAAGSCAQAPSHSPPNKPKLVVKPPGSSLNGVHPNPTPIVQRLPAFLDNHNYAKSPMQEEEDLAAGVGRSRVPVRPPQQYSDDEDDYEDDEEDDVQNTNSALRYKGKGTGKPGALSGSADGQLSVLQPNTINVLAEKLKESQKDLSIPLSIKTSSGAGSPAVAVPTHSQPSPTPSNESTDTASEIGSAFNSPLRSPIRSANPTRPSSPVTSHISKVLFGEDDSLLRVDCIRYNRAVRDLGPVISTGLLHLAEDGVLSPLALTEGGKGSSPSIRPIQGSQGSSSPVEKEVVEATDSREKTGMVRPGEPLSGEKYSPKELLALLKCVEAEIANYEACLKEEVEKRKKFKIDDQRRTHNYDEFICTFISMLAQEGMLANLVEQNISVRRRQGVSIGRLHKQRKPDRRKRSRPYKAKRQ
Ecoli WT expand = growth inhibitors of wild-type E. coli, primary screen, strain BW25113, expanded library, OD600; OD600 absorbance; growth inhibition, % at 100 µM; 98,000 compounds, 0.15% hits;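 active = growth inhibition above about 50% at one test dose, limit read from the data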;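 also: growth measured after 20 h incubation at 37 °C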
M1 agonist = M1 muscarinic receptor agonists, primary screen, CHO-M1 cells, Fluo-4 calcium, agonist mode; Muscarinic acetylcholine receptor M1; Fluo-4 calcium fluorescence; active compounds read high; B-score at 10 µM; 64,000 compounds, 3% hits;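 active = fluorescence rise, raw or as B-score row- and column-corrected plate score, outside the 99.7% band of its plate's samples, either direction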
M1 antag = antagonists of rat M1 muscarinic receptor; Muscarinic acetylcholine receptor M1 (Rattus norvegicus), P08482; CHO-M1 cells, Fluo-4 calcium, ACh EC80 antagonist mode; active compounds read low; B-score at 10 µM; 64,000 compounds, 3.4% hits;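 active = calcium fluorescence response, raw or row-and-column corrected B-score, differing from the plate sample mean either way at a set confidence level, mostly lower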
Hsp90 inh = tumor Hsp90 inhibitors, primary screen, cell lysate, fluorescence polarization, NCI-N417 lysate; Cy3B-geldanamycin FP displacement; inhibition, % at 30 µM; 64,000 compounds, 0.35% hits; Heat shock protein HSP 90-alpha (Homo sapiens), P07900;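 active = inhibition above 50%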
Hits are given with their value; . = inactive; / = not tested or not shown.

SMILES | Ecoli tolC | BAP1 inh | Ecoli WT expand | M1 agonist | M1 antag | Hsp90 inh
CCN(CC)CCCC(C)Nc1cc(O)cc2cccnc12 (stereo not given) | / | / | / | / | / | 138
CC(=O)c1n[nH]nc1Nc1nc(C)cc(C)n1 | . | . | / | . | . | .
COC(=O)c1ccc(O)c(Sc2cc(C(=O)OC)ccc2O)c1 | 87.2 | . | . | . | . | .
CC(C)Cn1c(CN(C)Cc2ccccc2)nc2c1c(=O)n(C)c(=O)n2C | . | . | . | . | . | .
CCOC(=O)c1sc2nc(NC(=O)c3cccs3)sc2c1C | . | . | / | . | . | 63
CC1CCCN(Cc2nc3c(c(=O)n(C)c(=O)n3C)n2CCc2ccccc2)C1 (stereo not given) | . | . | . | 2.3 | . | .
COc1cccc(N=Cc2ccc(O)cc2O)c1 | . | . | . | 2.25 | . | .
O=C(Nc1nccs1)c1ccc([N+](=O)[O-])s1 | / | . | / | / | / | /
CC(C)c1ccc(OCc2nc(-c3ccccn3)no2)c(Br)c1 | 96 | . | . | . | . | .
Cc1ccc(SCc2c(C#N)c3ccccc3n2C)cc1 | . | . | / | . | . | .
CCOc1cc(N2CCOCC2)c(OCC)cc1NC1=NCCCCC1 | . | . | . | . | . | 61
Cc1nc2cc(N3CCCCC3)c(NC(=O)c3cccnc3)cc2c(=O)n1Cc1ccccc1 | . | . | . | . | 2.8 | .
CCCC(CCC(=O)NC1CCCCC1)C(=O)O (stereo not given) | . | . | . | . | . | .
O=C(c1ccco1)N1CCN(c2ncnc3c2[nH]c2ccc(Br)cc23)CC1 | 65 | . | . | . | . | .
Fc1ccc2[nH]c3c(N4CCN(c5ccccc5)CC4)ncnc3c2c1 | . | . | . | . | . | .
c1ccc(CSc2nnc(-c3cccs3)n2Cc2ccco2)cc1 | 96 | / | / | . | . | .
CCCOC(=O)c1ccc(Oc2cn[nH]c2-c2ccc(OC)cc2O)cc1 | 95 | . | . | . | . | .
CCCCCC(=O)N/N=C/c1ccc([N+](=O)[O-])o1 | / | / | 60 | / | / | /
CCOC(=O)Cc1ccc(NS(=O)(=O)c2ccc(SC)cc2)cc1 | 70 | . | . | . | . | .
COc1ccc2nc(SCC(=O)N(C)C3CCCCC3)c(C#N)cc2c1 | 63 | . | . | . | . | .
Fc1ccc(CNc2nc(-c3ccco3)cc(C(F)(F)F)n2)cc1 | 62 | / | . | . | . | /
CCOCCn1c(CN2CCCCC2C)nc2c1c(=O)n(C)c(=O)n2C (stereo not given) | . | . | / | . | -3.2 | .
FC(F)(F)c1ccc(N2CCOCC2)c(NC2=NCCCCC2)c1 | . | . | . | . | . | .
COc1cc(/C=C(/C#N)c2ccc(F)cc2)ccc1OCc1ccc(C(=O)O)o1 | 100 | . | . | . | . | .
O=C(Nc1ccccc1C(=O)NCCO)c1ccccc1 | / | . | / | / | / | /
SMILES | Ecoli tolC | BAP1 inh | Ecoli WT expand | M1 agonist | M1 antag | Hsp90 inh
CCOC(=O)c1oc2cccc(O)c2c1C | / | / | . | / | / | /
CCOC(=O)c1ccc(NC(=O)NS(=O)(=O)c2ccc(C)cc2)cc1 | . | . | . | . | . | .
CCN(CC)c1nc(N)c2c(N)nc3c(c2c1C#N)CC(c1ccccc1)O3 (stereo not given) | 76 | / | . | . | 2.2 | .
Cc1ccc(C(=O)N2CCN(c3ccccc3)CC2)cc1C | . | . | . | . | . | .
Cc1cc(-c2nn3c(-c4ccccc4)nnc3s2)c2ccccc2n1 | . | . | . | . | . | .
COc1ccccc1NC(=O)N1CCN(c2cc(-c3ccccc3)nc3ncnn23)CC1 | . | . | . | 6.3 | . | .
S=C1SCN(Cc2ccccn2)CN1Cc1ccco1 | . | . | 71 | . | . | .
CCCCCC(=O)N1CC2(C)CN(C(=O)CCCCC)CC(C)(C1)C2=O | . | . | . | . | . | 120
Cc1ccc2c(c1)c1c(n2CC(O)Cn2c(C)nc3ccccc32)/C(=N\O)CCC1 (stereo not given) | 78 | . | . | . | . | .
Cc1ccc(C2CC(c3ccco3)n3ncnc3N2)cc1 (stereo not given) | / | / | . | . | . | /

Source: PubChem BioAssay (several laboratories)
